The subject of one data set is HT-29. Kind of data set: Cytotoxicity against human HT-29 cells after 72 hrs by MTT assay. The format is functional, cell-based. The settings on record: HT-29, 72 h. (In general: Tetrazolium dyes change colour on reduction, which living cells bring about.)
Data set [1] concerns HeLa. In words: Induction of cell cycle arrest in human HeLa cells assessed as G2/M phase cells at 60 nM after 24 hrs by flow cytometry. The data set is classed as functional. The method, boiled down: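 Exponentially growing HeLa cells (5 × 10^5) were treated 24 h at 15–250 nM. Cells were fixed in ice-cold 70% ethanol, lysed with RNase A/0.1% Triton X-100 buffer and stained with propidium iodide. DNA content was measured by flow cytometry to score G2/M fraction. Mean ± SEM of three independent experiments.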
Background: A flow cytometer gives signals particle by particle.

Data set [2] concerns HeLa. Kind of data set: Induction of apoptosis in human HeLa cells assessed as caspase9 activation at 50 to 100 nM after 24 to 48 hrs by Western blot analysis. The format is functional, cell-based. The method, boiled down:
(§1)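 HeLa cells were treated for 24 or 48 h, washed in ice-cold PBS and lysed on ice for 30 min; lysates were spun at 15000g, 4 °C. 20 μg protein per lane on SDS-PAGE (7.5–15%), then PVDF. Blocked overnight at 4 °C, primary antibodies 2 h at room temperature, peroxidase secondary 60 min, ECL detection. Blots were reprobed for β-actin as loading control.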
Background: In western blotting, separated proteins are transferred to a membrane and probed.

In data set [3] the test system is HeLa. Kind of data set: Induction of cell cycle arrest in human HeLa cells assessed as decrease in G1 phase cells at 15 to 250 nM after 24 hrs by flow cytometry. The data set is classed as functional, cell-based. The method, boiled down:
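5 × 10^5 exponentially growing HeLa cells were treated with 15–250 nM for 24 h, fixed in ice-cold 70% ethanol, then treated with lysis buffer containing RNase A and 0.1% Triton X-100. PI staining of DNA content, read by flow cytometry. Mean ± SEM of three independent experiments.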

The test system of data set [4] is HeLa. Kind of data set: Induction of apoptosis in human HeLa cells assessed as late apoptotic cells at 100 nM after 48 hrs by FITC conjugated annexin-V/PI staining-based flow cytometry (reference value: 2.9%). The format is functional.
A further data set deals with Mus musculus. In words: Toxicity in BALB/c nude mouse assessed as change in body weight at 100 mg/kg, ip administered on days 0,2 and 4 measured after 1 week relative to control. The format is organism-based. Further details: dose 100 mg/kg, route intraperitoneal. The settings on record: in vivo, 168 h. The method, boiled down:
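HT-29 cells in log phase, resuspended in serum-free RPMI 1640 at 1 × 10^7 cells/mL, inoculated 0.2 mL subcutaneously in the back of nude mice. At ~300 mm3, 18 mice were randomized to vehicle or two treatment groups. Dosing: 100 mg/kg in DMSO, ip at 0.01 mL/g, on days 0, 2 and 4. Tumor volume by caliper as (LW2)/2 and body weight recorded; n = 6 per group, mean ± SEM.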

In data set [5] the test system is HeLa. Kind of data set: Induction of ROS production in human HeLa cells at 50 to 100 nM after 24 to 48 hrs by HE staining-based flow cytometry. The data set is classed as functional, cell-based. The method, boiled down:
(§2)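 HeLa cells were exposed for 24 or 48 h, then stained with hydroethidine or H2-DCFDA for ROS and read by flow cytometry. DMSO ≤0.25%. Mean ± SEM of three independent experiments.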

A further data set is filed under the species Bos taurus. In words: Displacement of [3H]colchicine from bovine tubulin at 5 uM by DEAE-cellulose filter method. The method, boiled down:
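Inhibition of [3H]colchicine binding was measured in mixtures of 1 μM tubulin, 5 μM [3H]colchicine and 5 μM test compound. Results are percent inhibition of binding.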

The test system of data set [6] is LoVo. In words: Cytotoxicity against human doxorubicin-resistant LoVo cells after 72 hrs by MTT assay. The format is functional, cell-based. The method, boiled down:
(§3)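 Cells seeded at 8 × 10^3 per well and left 18 h at 37 °C, 5% CO2, then given fresh medium with compound at a range of concentrations for 72 h; DMSO at most 0.25% final. Viability read by MTT relative to 0.25% DMSO-treated cells. […] LoVoDoxo kept in Ham's F12 with 0.1 μg/mL doxorubicin; A549-T12 kept in DMEM with 12 nM paclitaxel.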

Data set [7] concerns HeLa. In words: Induction of apoptosis in human HeLa cells assessed as decrease in Bcl2 protein level at 50 to 100 nM after 48 hrs by Western blot analysis. The data set is classed as functional, cell-based. The method, boiled down:
as §1

The subject of data set [8] is HeLa. Kind of data set: Induction of mitochondrial depolarization in human HeLa cells after 24 to 48 hrs by JC1-based fluorescent staining. The data set is classed as functional, cell-based. The method, boiled down: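 Mitochondrial membrane potential in HeLa cells after 24 or 48 h incubation, measured with the JC-1 dye by flow cytometry. Aggregates read as red (590 nm) and monomers as 530 nm; output is the percentage of depolarized cells. Mean ± SEM of three independent experiments.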

Data set [9] relates to HeLa. Kind of data set: Induction of apoptosis in human HeLa cells assessed as viable cells at 100 nM after 48 hrs by FITC conjugated annexin-V/PI staining-based flow cytometry (reference value: 86.7%). The format is functional. Particulars: read-out: Activity. The method, boiled down: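 Flow cytometry of HeLa cells after 24 or 48 h exposure, double-stained with annexin-V-FITC and propidium iodide. Excitation at 488 nm, emission at 525 nm (FITC) and 585 nm (PI). Quadrants scored as live, early apoptotic, late apoptotic or necrotic cells.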

Data set [10] relates to HeLa. In words: Induction of cell cycle arrest in human HeLa cells assessed as increase in cyclin B1 expression at 50 to 100 nM after 24 to 48 hrs by Western blot analysis. The data set is classed as functional, cell-based. The method, boiled down: as §1
The next data set deals with CCRF-CEM. In words: Cytotoxicity against human CEM cells after 72 hrs by MTT assay. The format is functional, cell-based. The method, boiled down: as §3
A further data set has as its system A549. In words: Resistance ratio of IC50 for human A549-T12 cells to IC50 for human A549 cells. The data set is classed as functional.
Data set [11] has as its system HeLa. In words: Induction of ROS production in human HeLa cells at 50 to 100 nM after 24 to 48 hrs by H2-DCFDA staining-based flow cytometry. The format is functional, cell-based. The method, boiled down: as §2
In data set [12] the test system is LoVo. In words: Cytotoxicity against human LoVo cells after 72 hrs by MTT assay. The format is functional, cell-based. The method, boiled down:
as §3

Data set [13] can be described thus: Inhibition of bovine tubulin polymerisation after 20 mins by turbidimetric analysis. Further details: species or system Bos taurus. The method, boiled down: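 Bovine brain tubulin at 10 μM was preincubated with varying compound concentrations in glutamate buffer at 30 °C, cooled to 0 °C, and 0.4 mM GTP added. Samples were warmed to 30 °C and assembly followed by turbidity at 350 nm.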

For data set [14], the system named is HeLa. In words: Induction of apoptosis in human HeLa cells assessed as change in Bax protein expression at 50 to 100 nM after 24 to 48 hrs by Western blot analysis. The format is functional, cell-based. The method, boiled down:
as §1

Calls of active or inactive are those of the source. The rule behind the calls is not given here. A value given as a limit tells only on which side of the number the result lay.

As to `CCOc1ccc(-c2nnnn2-c2cc(OC)c(OC)c(OC)c2)cc1`, the IC50 in the data set on HT-29 was 2.8 nM; in the data set on LoVo [6], 0.7 nM; with CCRF-CEM it was 3.1 nM; with LoVo [12] it was 1.1 nM; in data set [13] it was 1100 nM. The Activity in the data set with HeLa [1] is >80%; in the data set with HeLa [4], 27.7%; in the data set with Mus musculus, “Non-toxic”; in the data set on HeLa [8], “Dose-dependent effect”. The outcome with HeLa [2], with HeLa [3], in the data set on HeLa [5], in the data set with HeLa [7], in the data set with HeLa [10] and in the data set with HeLa [11] was Active. Also, in the data set filed under Bos taurus, the inhibition came out at 78%. In addition, the viability at 0.1 µM with HeLa [9] is 36.1%. In the data set with A549, the “Ratio IC50” value is 1. The result in the data set on HeLa [14] was inactive.

In general, IC50 refers to the concentration that inhibits the measured activity by half. Usually inhibition stands for the change of the read-out against control, counted positive when it falls.

The values above are taken from ChEMBL document CHEMBL1944515 (J Med Chem, 2012).
